Assay outcomes from PubChem.
Insulin prom up: MIN6 insulin promoter up-regulation; 190,000 compounds, 0.3% hits; AID 1625; MIN6 insulin promoter-GFP reporter, high-content imaging; active compounds read high; z-score at 5 µM;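 active = z-score above 3 at 5 µM with at least 500 cells counted in the well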
bCat nuc transl: beta-catenin nuclear translocation modulation; HeLa beta-catenin nuclear translocation, immunofluorescence imaging; nuclear translocation activity, % at 5 µM; 190,000 compounds, 0.3% hits;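 active = nuclear translocation activity above 50% at 5 µM, with a well cell count of 50 or more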;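 note: per-cell ratio of nuclear to cytoplasmic median beta-catenin stain intensity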
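System: Human HeLa cells, endogenous beta-catenin | Compound dosing: 5 µM primary, 0.02–20 µM confirmation | Timing: 24 h compound exposure at 37°C, 5% CO2 | Measured by: Fluorescence imaging of beta-catenin antibody stain plus DAPI | Read-out basis: % activation of per-cell nuclear versus cytoplasmic median beta-catenin signal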
Wee1 stabilizer: human Wee1 degradation inhibition, primary screen; HeLa Luc-Wee1K328M stability, luciferase luminescence; 100% = proteasome inhibitor MG132 effect; 220,000 compounds, 1.2% hits; reporter increase, % at 5 µM; P30291;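 active = activation above the mean of all tested compounds plus 3 SD, set per screening run, cut at about 8.8% in these data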;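 note: cells exposed to compound for 20 h before luminescence read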
Target sequence (P30291 whole entry K328M): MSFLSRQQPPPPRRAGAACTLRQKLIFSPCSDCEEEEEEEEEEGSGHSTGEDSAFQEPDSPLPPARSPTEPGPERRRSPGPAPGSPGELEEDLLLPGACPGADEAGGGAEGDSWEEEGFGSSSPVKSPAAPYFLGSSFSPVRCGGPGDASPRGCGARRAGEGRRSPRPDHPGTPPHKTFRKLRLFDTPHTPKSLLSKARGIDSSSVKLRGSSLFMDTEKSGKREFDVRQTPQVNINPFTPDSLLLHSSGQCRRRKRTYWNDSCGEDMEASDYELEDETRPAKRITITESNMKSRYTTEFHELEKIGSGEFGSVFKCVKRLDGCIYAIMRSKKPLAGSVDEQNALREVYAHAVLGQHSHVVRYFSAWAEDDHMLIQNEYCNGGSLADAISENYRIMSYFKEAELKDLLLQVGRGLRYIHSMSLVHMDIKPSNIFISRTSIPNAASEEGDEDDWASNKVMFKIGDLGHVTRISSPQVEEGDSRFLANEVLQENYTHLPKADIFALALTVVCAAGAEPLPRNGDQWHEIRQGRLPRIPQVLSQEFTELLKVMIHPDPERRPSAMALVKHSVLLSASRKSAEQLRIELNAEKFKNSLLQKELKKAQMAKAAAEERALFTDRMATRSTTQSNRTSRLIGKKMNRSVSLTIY
MT stabilizer: microtubule stabilizers in HeLa cells. HeLa tubulin immunostaining HCS, 24 h; share of cells brighter than vehicle mean+2SD. % tubulin-high responders, % at 10 µM. 200,000 compounds, 0.83% hits;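 active = plate Z-score above 3 for both tubulin-high and condensed-nucleus cell shares, with cell loss under 80%, at 10 µM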;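 note: anti alpha tubulin signal scored within the nucleus-defined area of each cell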
Autophagy HCS: autophagy modulation, high-content screen. MEF GFP-LC3 puncta imaging; test concentration mostly 10 µM. calls only at 10 µM (by protocol). 190,000 compounds, 0.98% hits;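 active = percentage of spot-positive cells more than 3 SD above its plate mean, without a fluorescence outlier flag or 80% toxicity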
Large screens that a line does not name were inactive. Most compounds without a hit are left out; they make up all but 2.9% or so of the library.

Cc1ccc(N=Cc2c(O)n(-c3ccc4c(c3)OCO4)c(=O)c3ccccc23)cc1	Autophagy HCS active (no result: Insulin prom up)
COc1ccnc(N=CNOCc2cccc(C(F)(F)F)c2)c1C#N	none
O=[N+]([O-])c1ccc(-c2ccc(/C=N/Nc3nc(NCc4ccccc4)nc(N4CCOCC4)n3)o2)cc1	Autophagy HCS active (no result: Insulin prom up)
O=c1cc(-c2ccccc2[N+](=O)[O-])oc2ccccc12	MT stabilizer 12
N=c1sccn1CC(=O)Nc1ccc2c(c1)CCC2	none
COc1cc(C2=NOC(C(=O)NCc3ccco3)C2)cc(OC)c1OC (stereo not given)	bCat nuc transl 60, MT stabilizer 23
COCCCNC(=S)N1CCC(NC(=O)c2ccco2)CC1	none (no result: Insulin prom up)
Nc1nnnn1/N=C/c1cc(Cl)cc(Cl)c1OCc1ccc(Cl)cc1Cl	Autophagy HCS active (no result: bCat nuc transl)
COc1ccc(S(=O)(=O)N2CCN(c3cccc(C)c3C)CC2)cc1	none (no result: bCat nuc transl)
CCOC(=O)c1c(NC(=O)Cn2cnc([N+](=O)[O-])n2)sc(C)c1C	none
Cc1[nH]c2ccccc2c1N=Nc1ccccc1C(=O)O	none
O=C(CNc1cc(S(=O)(=O)N2CCCC2)ccc1OCC(F)(F)F)Nc1ccc(SC(F)F)cc1	none
CCCCN1C(=O)/C(=C/C=C2\Oc3ccccc3N2CC)SC1=S	Autophagy HCS active (no result: Insulin prom up)
CC(=O)NC(CC(=O)N(C)Cc1cccc(Cl)c1Cl)c1ccccc1 (stereo not given)	none (no result: Insulin prom up)
N#CCc1ccc(NC(=O)/C=C/c2ccc([N+](=O)[O-])o2)cc1	Wee1 stabilizer 9.3
CC(CC(=O)Nc1ccccc1C(F)(F)F)c1ccccc1 (stereo not given)	none
O=C(c1ccc(COc2ccc(Cl)cc2)o1)N1CCN(Cc2ccc3c(c2)OCO3)CC1	none
Cc1nc2ccccn2c1C(=O)CSc1cccc(Cl)c1	none
COc1ccc(OC)c(C2C3=C(COC3=O)Nc3cc4c(cc32)OCO4)c1 (stereo not given)	bCat nuc transl 111
CCCN1C(=O)/C(=C/C=C2\N(CC)c3ccccc3C2(C)C)SC1=S	Autophagy HCS active (no result: Insulin prom up)
C=CCN1C(=O)c2cccc3c(N4CCCCC4)ccc(c23)C1=O	none (no result: Insulin prom up, bCat nuc transl)
COC(=O)c1cc(Cl)c(NC(=O)/C=C/c2ccc(OC)cc2)cc1OC	MT stabilizer 26 (no result: Insulin prom up)
Cc1ccccc1/C=C1\CCCc2ccccc2C1=O	none
CC(=O)Nc1ccc(N=Nc2ccc(O)cc2)cc1	none
CC(NC(=O)c1ccccc1)c1nnc(SCc2nc3ccccc3c(=O)[nH]2)n1C (stereo not given)	Wee1 stabilizer 8.8
Cc1cc(-c2n[nH]c(=S)o2)c(C)n1-c1ccccc1	none
O=C(CC1SC2=NCCN2C1=O)Nc1ccc(Cl)cc1 (stereo not given)	Autophagy HCS active
CCOCCCNC(=O)C1CCN(S(=O)(=O)N(CC(C)C)CC(C)C)CC1	none
Cc1cc(C)cc(NC(=O)/C=C/c2ccc([N+](=O)[O-])s2)c1	Insulin prom up 6
CCC(C)NC(=O)c1cc2cc3ccc(OC)cc3nc2s1 (stereo not given)	Wee1 stabilizer 9.0 (no result: bCat nuc transl)
C/C(=N/NC(=O)c1ccc(O)cc1)c1cccc([N+](=O)[O-])c1	none
O=C(O)c1ccccc1C(=O)NCCc1c(C(=O)O)[nH]c2ccc(F)cc12	none (no result: MT stabilizer, Autophagy HCS)
COc1cc(C2C(C#N)=C(C)NC(C)=C2C#N)cc(OC)c1OC	none
CN1CCN(c2ccc(NC(=O)CSc3ccccc3)cc2F)CC1	Wee1 stabilizer 9.8
COc1ccccc1C/C(N)=N/OC(=O)c1ccco1	none
CN(C)CCCN=Cc1c(O)n(Cc2ccc3c(c2)OCO3)c(=O)c2ccccc12	Autophagy HCS active
Cc1ccc(S(C)(=O)=NS(=O)(=O)c2cccc3nsnc23)cc1 (stereo not given)	none (no result: MT stabilizer, Autophagy HCS)
COc1ccc(S(=O)(=O)N2N=C(C)Oc3ccccc3C2=O)cc1	bCat nuc transl 80, MT stabilizer 37
CCc1ccccc1NC(=S)N1N=CCC1c1ccccc1 (stereo not given)	Wee1 stabilizer 8.8
Cc1nc2ccc(NS(=O)(=O)c3c(C)c(C)cc(C)c3C)cc2s1	MT stabilizer 44
COc1ccc(S(=O)(=O)N2c3ccccc3OCC2c2ccccc2)cc1 (stereo not given)	MT stabilizer 23
CO/N=C\CC(=O)Nc1ccc(Cl)cc1Cl	MT stabilizer 10 (no result: Insulin prom up)
COc1cc(/C=C/C(=O)NC(C)CCc2ccccc2)cc(OC)c1OC (stereo not given)	Wee1 stabilizer 11
COC(=O)C1=C(Nc2ccc(C)cc2)C=C(C)C(C(=O)OC)C1c1cccc(OC)c1 (stereo not given)	bCat nuc transl 57 (no result: Insulin prom up)
COc1cc(CNc2nnnn2C)ccc1OCc1c(F)cccc1Cl	none
O=C(Nc1ccccc1Br)c1ccccc1-c1ccccc1	bCat nuc transl 57.9, MT stabilizer 15.2
Cc1ccsc1-c1nc(CN2CCCC2c2ccc(F)cc2)c(C)o1 (stereo not given)	none
COc1ccc(NC(=O)Nc2cccc(OC)c2)cc1	none (no result: Insulin prom up, bCat nuc transl)
COc1ccc(NC(=O)c2cc(F)c(F)cc2Cl)cc1Cl	Wee1 stabilizer 9.1 (no result: MT stabilizer, Autophagy HCS)
CC(=O)Cc1nsc(NC(=O)c2cn(-c3ccccc3)nc2-c2ccc(Br)cc2)n1	none
O=C1C2ON(c3ccc(Cl)cc3)C(c3ccco3)C2C(=O)N1c1ccccc1 (stereo not given)	none (no result: bCat nuc transl)
COc1ccccc1C(=O)NC1CCCCCCC1	Autophagy HCS active (no result: Insulin prom up)
Cc1cc(N2CCN(C)CC2)nc2ccc(NC(=S)N3CCN(c4ccccn4)CC3)cc12	none
CCCc1cc(-n2ccnc2)n2c(nc3ccccc32)c1C#N	Insulin prom up 5.5
CC(=O)Cc1nsc(NC(=O)c2ccc(-c3cc(Cl)ccc3Cl)o2)n1	bCat nuc transl 132, MT stabilizer 26
Nc1nc(-c2ccco2)nn1S(=O)(=O)c1ccc(Cl)cc1	none
COc1cccc(/C=N/NC(=O)NC2CCCCC2)c1O	Wee1 stabilizer 10 (no result: MT stabilizer, Autophagy HCS)
COc1ccc(Cl)cc1NC(=O)c1c(-c2ccccc2)noc1C	Insulin prom up 18 (no result: bCat nuc transl)
CCOC(=O)N1CCC(N2CCCC(C(=O)c3ccccc3OC)C2)CC1 (stereo not given)	none
CC(=O)N1N=C(c2cccc(Cl)c2)OC1c1cccc([N+](=O)[O-])c1 (stereo not given)	none (no result: Insulin prom up)
Cc1nn(-c2ccccc2)c(Cl)c1/C=C1/C(=N)N2N=C(C(C)C)SC2=NC1=O	MT stabilizer 9.9
Cc1cccc2cc(C#N)c(SCCN3CCCCC3)nc12	Autophagy HCS active (no result: Insulin prom up, bCat nuc transl)
COc1ccccc1Nc1ncc(-c2cccs2)s1	bCat nuc transl 107
COc1cc(/C=C2/C(=O)N(c3ccc([N+](=O)[O-])cc3)N=C2N2CCOCC2)ccc1O	Wee1 stabilizer 8.9 (no result: MT stabilizer, Autophagy HCS)
CC(=O)Nc1cccc(/C(C)=N/NC(=O)c2ccc(O)cc2)c1	Wee1 stabilizer 10
COC(=O)c1sccc1-n1cccc1C(=O)C(=O)N1CC(C)OC(C)C1 (stereo not given)	none (no result: bCat nuc transl)
COc1ccc(N2CC(O)=C(c3nc4ccccc4s3)C2=N)cc1	none
